# SENP1 FRET inh = blocks the human SENP1 SUMO protease catalytic domain; Q9P0U3; recombinant SENP1 catalytic domain, CyPet-SUMO1-YPet FRET cleavage; inhibition, % at 10 µM; 0.21% of 360,000 active;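 active means inhibition at least 30% at 10 µM, raw YFP signal under a set limit, fluorescence ratio 0.5 to 1.5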;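 further: 0% = enzyme with DMSO and 100% = no enzyme wells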
#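 Assay system – human recombinant His6-tagged SENP1 catalytic domain enzyme · Input – SENP1 enzyme, 20 pM final · Buffer or medium – Tris pH 8 buffer plus EDTA, NaCl, BME, BSA, NP40, catalase · Schedule – 50 min reaction at room temperature · Technique – FRET read of cyan and yellow fluorescence · Control set – no-enzyme wells low, DMSO-plus-enzyme wells high control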
# CendR NRP1 mod = modulators of CendR peptide binding to human neuropilin-1; O14786; FAM-RPARPAR peptide binding to NRP-1, fluorescence polarization; inhibition, % at 25 µM; 0.85% of 360,000 active; AID 602438;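 active means inhibition or corrected inhibition above about 18%, plus a signal ratio from 0.5 to 1.5, limit read from the data, passing the limit was not always enough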
# Target sequence (O14786 whole entry, looked up): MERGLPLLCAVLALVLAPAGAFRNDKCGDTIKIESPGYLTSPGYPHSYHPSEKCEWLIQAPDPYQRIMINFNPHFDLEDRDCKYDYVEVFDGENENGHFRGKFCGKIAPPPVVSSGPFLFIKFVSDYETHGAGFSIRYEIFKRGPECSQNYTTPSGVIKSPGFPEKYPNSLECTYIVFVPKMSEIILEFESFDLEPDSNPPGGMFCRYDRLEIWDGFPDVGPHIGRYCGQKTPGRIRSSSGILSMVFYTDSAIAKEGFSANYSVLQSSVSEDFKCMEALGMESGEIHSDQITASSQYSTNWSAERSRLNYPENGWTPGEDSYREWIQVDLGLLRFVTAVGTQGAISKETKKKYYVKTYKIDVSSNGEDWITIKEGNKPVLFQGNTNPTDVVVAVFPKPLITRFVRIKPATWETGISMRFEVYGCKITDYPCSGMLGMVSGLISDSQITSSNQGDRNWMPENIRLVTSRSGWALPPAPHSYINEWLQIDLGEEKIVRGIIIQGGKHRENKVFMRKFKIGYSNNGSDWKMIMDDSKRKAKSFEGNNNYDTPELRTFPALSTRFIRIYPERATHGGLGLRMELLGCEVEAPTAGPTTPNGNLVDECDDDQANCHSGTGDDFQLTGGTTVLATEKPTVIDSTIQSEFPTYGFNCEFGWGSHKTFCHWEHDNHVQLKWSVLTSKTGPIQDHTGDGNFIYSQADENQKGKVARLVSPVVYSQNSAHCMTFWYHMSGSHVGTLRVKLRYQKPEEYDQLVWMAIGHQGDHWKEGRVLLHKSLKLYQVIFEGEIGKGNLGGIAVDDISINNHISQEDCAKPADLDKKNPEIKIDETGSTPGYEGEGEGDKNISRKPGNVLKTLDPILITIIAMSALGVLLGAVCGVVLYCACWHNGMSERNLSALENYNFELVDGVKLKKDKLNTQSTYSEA
# Myeloid diff 2 = promotes myeloid progenitor differentiation; 1% of 360,000 active; ER-HoxA9 myeloid progenitors, lysozyme-GFP differentiation, flow cytometry; calls only at 10 µM;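 active means normalized GFP-positive differentiation at or above the plate's own cutoff, the solvent-only control mean plus 3 SD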;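 further: cells exposed to compound for four days before flow analysis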
# DAGLB inhibitor = diacylglycerol lipase beta (human) inhibition; Q8NCG7; HEK293T DAGLB membrane lysate, EnzChek fluorogenic substrate; inhibition, % at 5.17 µM; 0.059% of 340,000 active; AID 504411; in the data active means inhibition above about 34%;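 further: 0% = enzyme with vehicle and 100% = wells lacking enzyme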
# MIN6 prolif = MIN6 beta-cell proliferation induction; MIN6 cells proliferation, ATPlite luminescence, 48 h; cells starved in 0.2% serum; 100% = growth in 10% serum; proliferation, % at 10 µM; 0.29% of 330,000 active; AID 2380;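 active means compounds whose signal lies at least 3.5 SD above the mean of all wells on their plate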;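 further: 0% = DMSO-treated cells in low-serum medium and 100% = 10% serum control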
# MT1-MMP act inh = MT1-MMP (human) activation inhibition | GFP/RFP ratio change, % at 20 µM | P50281 | AID 651647 | 0.061% of 360,000 active | HT1080 RFP-PRO-GFP cells, GFP/RFP ratio fluorescence, overnight; percent of plate control window, DMSO zero;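 active means GFP/RFP ratio change of at least 30% with cell ATP level not reduced by more than half and red fluorescence within 50% of control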
#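 Read-out: GFP/RFP fluorescence ratio; Test system: RFP-PRO-GFP reporter HT1080 cells; Compound dosing: single-point 20 µM compound, 1% DMSO; Times: overnight compound exposure at 37 °C.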
# Myeloid diff = promotes myeloid progenitor differentiation. calls only. shares compounds with Myeloid diff 2. ER-HoxA9 myeloid progenitors, GFP/Mac1 double-positive flow. 2% of 2,300 active;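 active means share of green or green-and-red cells above 9 and 9% in run 1 or 4 and 3% in run 2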
# GFP autofluor = flagged as fluorescent in myeloid differentiation counter-screen; shares compounds with Myeloid diff 2; ER-HoxA9 myeloid progenitors, no estrogen, GFP autofluorescence flow cytometry; vehicle wells 0%, positive control 100%; fluorescence response, % (concentration not given with the values); 7.4% of 2,300 active;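 active means over 5% cells positive for green fluorescent reporter, or over 2% positive for both it and APC stain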;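 further: range taken on the double positive population between DMSO and positive control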
# An asterisk follows results filed as active; i = inactive; ? = inconclusive; nt = no result shown; + = active, no number. Sampled rows, rich in hits. Any-hit rate of the full collection: about 2.4%.
SMILES,SENP1 FRET inh,CendR NRP1 mod,Myeloid diff 2,DAGLB inhibitor,MIN6 prolif,MT1-MMP act inh,Myeloid diff,GFP autofluor
C[C@H]1CN([C@@H](C)CO)C(=O)CCCn2nncc2CO[C@H]1CN(C)S(=O)(=O)c1cccc(F)c1,1,-12,i,-6,nt,4,i,0
O=C(CSCc1c(F)cccc1Cl)NCc1ccco1,-1,-4,i,0,2,-3,nt,nt
COC(=O)CSc1nc(C)cc(C(F)(F)F)c1C#N,4,-5,i,-2,-1,-4,nt,nt
COC(=O)[C@@]12C[C@@H](CC(=O)N3CCOCC3)C(=O)N(CCc3ccc(OC)c(OC)c3)C1=CCC(C)(C)C2,2,4,i,nt,nt,3,nt,nt
O=C(CN1N=C(c2ccccc2)CCC1=O)NCc1ccccc1,2,4,i,-2,-2,-1,nt,nt
COc1ccc2c(c1)OC[C@H]1[C@H]2N2C(=O)c3cc(OC)ccc3NC(=O)[C@@]2(C)[C@H]1c1ccccc1,0,9,i,-2,-8,-7,i,0
CCCc1cc(C(=O)OCC(=O)NCCc2ccccc2)sc1C,3,-1,i,-9,nt,-3,nt,nt
O=C(CN1c2cccc3cccc(c23)S1(=O)=O)NCc1ccc(Cl)cc1,-3,10,i,-1,-5,5,nt,nt
Brc1ccc(-c2ncc3ccccn23)cc1,-2,-8,i,1,-1,-3,nt,nt
CN1CCN(S(=O)(=O)c2cccc(C(=O)Nc3ccccc3N3CCCCC3)c2)CC1,-1,12,i,0,-3,0,i,0
Cn1nc(-c2ccccc2)c(N2CCCCC2)cc1=O,0,-2,i,-2,-1,1,nt,nt
c1ccc2c(c1)CCc1c(-c3ccncc3)n[nH]c1-2,2,-5,+,0,1,2,i,0
S=C(NNc1ccc2ccccc2c1)NC1CCCCC1,-16,3,i,11,-6,3,i,0
CCCCCCCCN1C(=O)[C@H](CC(=O)NCCCN2CCCC2=O)C[C@@]2(C(=O)OCC)CCCC=C12,-1,-3,i,nt,nt,2,nt,nt
O=S(=O)(c1ccc2ccccc2c1)N1CCN(c2ccc(O)cc2)CC1,-3,16,+,5,-2,0,i,0
O=C(NCc1ccco1)c1ccc2c(=O)n(-c3ccccc3)c(=O)n(Cc3cccc(F)c3)c2c1,-2,-12,+,-2,8,0,i,0
O=C(O)c1ccccc1C(c1ccc(O)cc1)c1ccc(O)cc1,2,-7,i,-1,0,0,nt,nt
Cc1cccc(NC(=O)c2ccc(N(C)C3CCCCC3)c([N+](=O)[O-])c2)n1,3,-9,?,3,-3,-2,nt,nt
CC(Oc1cccc(Br)c1)C(=O)NNC(=O)c1ccccn1 (stereo unspecified),2,-1,+,1,-6,10,i,2
CCN(CC)S(=O)(=O)c1cc(NC(=O)c2cccc(N3C(=O)CCC3=O)c2)ccc1Cl,-1,-4,i,4,1,-2,nt,nt
Cc1ccc(-c2nc(N)sc2C)cc1,0,1,i,-1,-3,-3,nt,nt
COc1ccc(CN2C(=O)C(C)Nc3ncnc(N4CCOCC4)c32)cc1 (stereo unspecified),-3,-10,i,0,-3,8,nt,nt
C[C@H](CO)N1C[C@H](C)[C@@H](CN(C)S(=O)(=O)c2cccs2)Oc2ccc(NS(=O)(=O)c3ccccc3)cc2CC1=O,0,1,i,-4,-2,6,nt,nt
Cc1ccc(CN2CCN(Cc3cn[nH]c3C3CCCCC3)CC2CCO)cc1 (stereo unspecified),2,0,i,4,-2,1,nt,nt

# Screening results (PubChem BioAssay)
